KDM4C inh = KDM4C (human) demethylase inhibition; Q9H3R0; GST-KDM4C 2-372, H3K9me3 peptide, LANCE TR-FRET; inhibition, % at 12.5 µM; 96,000 compounds, 0.15% hits;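 active = mean replicate inhibition above about 25%, with at least 55% of replicates also reaching it, limit read from the data, passing the limit was not always enough; inconclusive = only one of those two conditions met; inactive = neither condition met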
Target sequence (Q9H3R0 2-372 limits assumed): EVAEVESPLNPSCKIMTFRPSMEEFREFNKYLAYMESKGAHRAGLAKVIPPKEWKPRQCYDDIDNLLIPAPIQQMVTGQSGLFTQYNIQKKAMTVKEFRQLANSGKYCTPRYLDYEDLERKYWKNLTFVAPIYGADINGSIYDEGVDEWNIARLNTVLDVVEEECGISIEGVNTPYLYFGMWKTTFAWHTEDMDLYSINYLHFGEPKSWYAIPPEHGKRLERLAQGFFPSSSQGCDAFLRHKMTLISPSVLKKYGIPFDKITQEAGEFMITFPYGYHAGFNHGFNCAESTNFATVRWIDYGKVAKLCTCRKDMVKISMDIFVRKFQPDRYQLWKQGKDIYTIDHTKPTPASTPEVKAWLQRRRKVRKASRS
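Test system – GST-tagged GASC-1 (JMJD2C) catalytic fragment, aa 2-372 · Medium – HEPES buffer, pH 7.5, plus ascorbate · Reagent – H3K9me3 peptide with Fe(II)/2OG · Compound – one test concentration per compound · Timing – 30 min reaction, 60 min detection, RT · Technique – TR-FRET with Eu antibody and ULight streptavidin, EDTA stop · Read-out basis – inhibition from TR-FRET ratio decrease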
T cruzi growth-1 = inhibitors of T. cruzi proliferation. AID 624255. inhibition, % at 8.34 µM. 77,000 compounds, 5.9% hits. T. cruzi beta-gal in NIH3T3, GalScreen luminescence, 90 h;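 active = mean inhibition above about 93%, with at least 55% of replicates each passing it, limit read from the data, passing the limit was not always enough; inconclusive = only one of those two conditions holds; inactive = neither condition holds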
IDH1 R132H inh = IDH1 R132H (human) inhibition | IDH1 R132H reductase, diaphorase/resazurin fluorescence, 60 min | inhibition, % at 10 µM | 70,000 compounds, 0.18% hits | AID 624101; in the data active = inhibition above about 34%; inconclusive = no clear call, values can overlap the other calls; inactive = below about 11%;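 note: 0% = DMSO and 100% = no enzyme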
Target sequence (O75874 whole entry R132H): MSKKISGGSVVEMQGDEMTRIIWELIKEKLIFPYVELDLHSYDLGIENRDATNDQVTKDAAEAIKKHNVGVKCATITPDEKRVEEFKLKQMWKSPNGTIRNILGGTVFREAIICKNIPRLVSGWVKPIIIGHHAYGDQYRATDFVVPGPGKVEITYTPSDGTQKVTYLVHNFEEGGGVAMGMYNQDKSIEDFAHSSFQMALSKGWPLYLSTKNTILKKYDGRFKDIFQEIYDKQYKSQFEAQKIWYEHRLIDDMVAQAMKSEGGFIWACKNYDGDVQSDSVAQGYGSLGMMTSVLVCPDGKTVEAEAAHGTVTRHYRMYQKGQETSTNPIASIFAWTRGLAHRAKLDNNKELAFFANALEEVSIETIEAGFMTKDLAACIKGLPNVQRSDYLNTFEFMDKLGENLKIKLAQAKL
T cruzi growth-2 = inhibitors of T. cruzi proliferation; shares compounds with T cruzi growth-1; T. cruzi beta-gal in NIH3T3, GalScreen luminescence, 90 h; inhibition, % at 8.35 µM; 5,600 compounds, 72% hits;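 active = mean replicate inhibition above about 95% and at least 55% of replicates individually reaching it, limit read from the data; inconclusive = only one of the two criteria is met; inactive = neither criterion is met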
T cruzi growth-3 = blocks T. cruzi growth in NIH3T3 host cells; inhibition, % at 2.09 µM; shares compounds with T cruzi growth-1; AID 651740; T. cruzi beta-gal in NIH3T3, GalScreen luminescence, 90 h; 5,600 compounds, 21% hits;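 active = mean inhibition above about 95%, with at least 55% of replicates also reaching it, limit read from the data; inconclusive = meets just one of the two conditions; inactive = meets neither condition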;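 note: plate controls were neutral control median for no effect and positive control median for full effect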
NIH3T3 tox = cytotoxicity in mouse NIH/3T3 fibroblasts; 5,600 compounds, 14% hits; NIH/3T3 viability, CellTiter-Glo ATP luminescence, 90 h; shares compounds with T cruzi growth-1; cytotoxicity (signal decrease), % at 8.35 µM;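 active = mean signal decrease across replicates above about 35% based on untreated-well scatter, with enough replicates individually passing, limit read from the data; inconclusive = no rule stated though some were filed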;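 note: 0% = median of neutral control wells and 100% = median of positive control wells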
3T3 cytotox 2 = NIH/3T3 (mouse) viability loss | shares compounds with T cruzi growth-1 | NIH/3T3 viability, CellTiter-Glo ATP luminescence, 90 h | inhibition, % at 24.9 µM | 5,600 compounds, 56% hits;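 active = mean loss of cell viability signal at or above a set limit, and enough replicates individually reaching it; inconclusive = meets only the mean limit or only the replicate share; inactive = meets neither condition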;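 note: 0% = median of neutral control wells and 100% = median of positive control wells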
* = called active by the depositor; ? = inconclusive; / = no result shown. The full list was thinned out, with hits kept by preference.

SMILES | KDM4C inh | T cruzi growth-1 | IDH1 R132H inh | T cruzi growth-2 | T cruzi growth-3 | NIH3T3 tox | 3T3 cytotox 2
COCC(=O)Nc1ccc2c(c1)C(=O)N(C)C[C@@H](OC)[C@@H](C)CN(Cc1ccncc1)[C@@H](C)CO2 | 1 | 98* | 0 | 61 | -26 | 6 | 11
Cc1cc(NC(=O)CCCN2C(=O)c3cccc4cccc(c34)C2=O)n(-c2ccccc2)n1 | / | / | 0 | / | / | / | /
COC(=O)c1ccccc1NC(=O)Cn1c(C(F)(F)F)nc2ccccc21 | / | / | 1 | / | / | / | /
COc1ccc(NC(=O)Nc2ccc3c(c2)C(=O)N([C@H](C)CO)C[C@H](C)[C@@H](CN(C)Cc2ccc(Cl)c(Cl)c2)OCCCC[C@@H](C)O3)cc1 | / | 122* | 1 | 113* | 100* | 2 | 9
COc1ccccc1N(CC(=O)N1CCN(C)CC1)S(C)(=O)=O | / | / | 0 | / | / | / | /
COCC#Cc1ccc([C@@H]2[C@@H](CO)N3CCCCN(C(=O)Nc4cc(F)ccc4F)C[C@@H]23)cc1 | -1 | 87 | / | / | / | / | /
Cc1nc(CSc2ncnc3sc(C)c(C)c23)cs1 | / | / | 0 | / | / | / | /
CN1C(=O)c2cc(NC(=O)Cc3cccs3)ccc2OC[C@H]2O[C@H](CC(=O)N[C@H]3CCN(Cc4ccccc4)C3)CC[C@@H]21 | 1 | 105* | / | ? | 66 | -24 | -46
C[C@H]1CCCCO[C@@H](CN(C)Cc2ccc(C(=O)O)cc2)[C@@H](C)CN([C@@H](C)CO)C(=O)c2cc(N(C)C)ccc2O1 | 6 | 5 | 0 | / | / | / | /
CC(C)CC#Cc1ccc2c(c1)O[C@@H](CN(C)C(=O)CC1CC1)[C@@H](C)CN([C@H](C)CO)S2(=O)=O | -1 | / | 1 | / | / | / | /
CC=Cc1ccc2n(c1=O)C[C@@H]1[C@@H](CO)[C@H](C(=O)NCCC)[C@H]2N1CC1CCOCC1 (mixture of isomers) | 1 | 19 | / | / | / | / | /
COc1ccc(CN(C)C[C@@H]2OCCCC[C@@H](C)Oc3ccc(NC(=O)Nc4ccc(OC)cc4)cc3C(=O)N([C@@H](C)CO)C[C@H]2C)cc1 | / | 83 | 0 | / | / | / | /
C[C@H]1CN([C@@H](C)CO)C(=O)c2cc(C#Cc3cccc(F)c3)cnc2O[C@@H]1CN(C)C(=O)c1ccccc1F | -1 | 110* | 0 | 101* | 28 | -20 | 0
O=C(Nc1ccccc1F)N1CCCCN2[C@H](CO)[C@H](c3ccc(C#Cc4cccnc4)cc3)[C@@H]2C1 | 0 | 107* | / | 110* | 78 | 43* | ?
C[C@@H]1CCCCO[C@H](CN(C)S(=O)(=O)c2ccc(F)cc2)[C@@H](C)CN([C@@H](C)CO)C(=O)c2cc(NS(=O)(=O)c3ccc(Cl)cc3)ccc2O1 | 0 | 97* | / | 105* | 111* | 2 | 8
CN(C)C(=O)c1cccc(-c2ccc([C@H]3[C@H](CO)N4CCCCN(Cc5cccnc5)C[C@@H]34)cc2)c1 | -1 | 101* | / | 107* | 91 | -5 | -6
C[C@@H]1CN([C@@H](C)CO)C(=O)c2cc(/C=C/c3ccccc3)cnc2O[C@H]1CN(C)Cc1cncnc1 | 0 | 53 | -2 | / | / | / | /
C[C@@H]1CN([C@@H](C)CO)C(=O)c2cc(NS(=O)(=O)c3ccccc3)ccc2O[C@@H](C)CCCCO[C@@H]1CN(C)S(=O)(=O)c1ccc(F)cc1 | 0 | 54 | 1 | / | / | / | /
COc1ccc(NC(=O)Nc2ccc3c(c2)C(=O)N([C@H](C)CO)C[C@H](C)[C@@H](CN(C)Cc2ccc(C(F)(F)F)cc2)OCCCC[C@H](C)O3)cc1 | 0 | 72 | / | / | / | / | /
COc1ccc(C#Cc2ccc3c(c2)O[C@H](CN(C)C(=O)Nc2cccc(OC)c2)[C@@H](C)CN([C@@H](C)CO)S3(=O)=O)cc1 | -6 | 109* | 1 | 100* | 110* | ? | 17
C[C@@H]1CCCCO[C@@H](CN(C)Cc2ccc(Cl)c(Cl)c2)[C@H](C)CN([C@@H](C)CO)C(=O)c2cc(NS(=O)(=O)c3cccs3)ccc2O1 | -1 | ? | / | 96* | 108* | 118* | 103*
N#C[C@@H]1[C@H](c2ccc(-c3cccnc3)cc2)[C@H](CO)N1C(=O)Nc1ccc(F)cc1 | -1 | 35 | / | / | / | / | /
COc1ccccc1CNc1cc(-c2nn3c(C)nnc3s2)ccc1C | / | / | 0 | / | / | / | /
C[C@@H]1CN([C@@H](C)CO)C(=O)c2cc(NC(=O)Nc3cccc4ccccc34)ccc2O[C@@H](C)CCCCO[C@@H]1CN(C)Cc1ccccc1 | 1 | 116* | / | 110* | 101* | 27 | ?
COc1ccc(NC(=O)c2ccccc2NC(=O)COc2cccc([N+](=O)[O-])c2)cc1 | / | / | 0 | / | / | / | /
SMILES | KDM4C inh | T cruzi growth-1 | IDH1 R132H inh | T cruzi growth-2 | T cruzi growth-3 | NIH3T3 tox | 3T3 cytotox 2
CCCC#Cc1ccc2c(c1)O[C@H](CN(C)S(=O)(=O)c1cccc(OC)c1)[C@@H](C)CN([C@H](C)CO)S2(=O)=O | 11 | / | 0 | / | / | / | /
CCc1cnc(N2[C@H](C#N)[C@@H](c3ccccc3)[C@H]2CO)s1 | -1 | 7 | / | / | / | / | /
Cc1sc2ncnc(SCC(=O)Nc3ccccc3[N+](=O)[O-])c2c1C | / | / | -1 | / | / | / | /
COCC(=O)Nc1ccc2c(c1)[C@H]1C[C@H](CC(=O)NCc3ccccc3OC)O[C@@H](CO)[C@H]1O2 | 1 | 101* | -1 | 3 | 0 | -8 | -12
O=C(Nc1ccc(Cc2ccc(O)c(NC(=O)c3ccccc3F)c2)cc1O)c1ccccc1F | / | / | 0 | / | / | / | /
C[C@@H](NC(=O)C[C@H]1C[C@@H]2c3cc(NC(=O)CC4CC4)ccc3O[C@@H]2[C@H](CO)O1)c1ccccc1 | 1 | -32 | 0 | / | / | / | /
COc1cccc(NC(=O)N(C)C[C@H]2Oc3cc(C#Cc4ccccc4)ccc3S(=O)(=O)N([C@H](C)CO)C[C@@H]2C)c1 | / | 94* | -2 | 113* | 89 | 24 | 21
CCOc1ccc2ccccc2c1C(=O)NCc1ccco1 | / | / | 0 | / | / | / | /
Cc1cccc(-c2ccc([C@H]3[C@H]4CN(Cc5cncnc5)CCCCN4[C@H]3CO)cc2)c1 | 2 | 68 | / | / | / | / | /
CN1c2ccc(-c3ccccc3F)cc2[C@@H]2[C@@H](CCN2C(=O)c2cccc(F)c2)[C@@H]1CO | -5 | 76 | / | / | / | / | /
CC(C)NC(=O)Nc1ccc2c(c1)C(=O)N([C@@H](C)CO)C[C@@H](C)[C@@H](CN(C)Cc1ccc3c(c1)OCO3)OCCCC[C@@H](C)O2 | 14 | 77 | 1 | / | / | / | /
C[C@H](CO)N1C[C@H](C)[C@H](CN(C)Cc2ccccc2C(=O)O)Oc2ncc(C3=CCCC3)cc2C1=O | 3 | 56 | 0 | / | / | / | /
CC(C)NC(=O)N(C)C[C@@H]1Oc2ccc(NS(=O)(=O)c3ccc(F)cc3)cc2CC(=O)N([C@@H](C)CO)C[C@H]1C | 0 | 101 | 1 | / | / | / | /
O=C(Nc1ccc(F)cc1)N1CCCCN2[C@@H](CO)[C@@H](c3ccc(C#Cc4ccccc4)cc3)[C@@H]2C1 | -4 | 121* | / | 108* | 115* | 118* | 105*
Cc1noc(C)c1S(=O)(=O)Nc1ccc2c(c1)C(=O)N([C@H](C)CO)C[C@H](C)[C@H](CN(C)Cc1ccc(Cl)c(Cl)c1)OCCCC[C@@H](C)O2 | -1 | 82 | / | / | / | / | /
CCC(=O)N(Cc1cc2ccccc2[nH]c1=O)c1cccc(C)c1 | / | / | 0 | / | / | / | /

Screening data deposited in PubChem by Broad Institute.
